In ChEMBL document CHEMBL3612001, “Design and discovery of 2-(4-(1H-tetrazol-5-yl)-1H-pyrazol-1-yl)-4-(4-phenyl)thiazole derivatives as cardiotonic agents via inhibition of PDE3” (Bioorg Med Chem, 2015):

How the values were obtained:
Mus musculus [1] = assay: Toxicity in Swiss albino mouse assessed as changes in creatinine level at 10 mg/kg, po dosed once orally for 28 days (reference value: 0.04 +/- 0.37 mg/dL); assay type: organism-based; conditions: in vivo, 672 h
Mus musculus [2] = assay: Toxicity in Swiss albino mouse assessed as changes in albumin level at 100 mg/kg, po dosed once orally for 28 days (reference value: 2.78 +/- 1.82 g/dL); assay type: organism-based; conditions: in vivo, 672 h
Mus musculus [3] = assay: Toxicity in Swiss albino mouse assessed as changes in triglycerides level at 10 mg/kg, po dosed once orally for 28 days (reference value: 263.69 +/- 3.38 mg/dL); assay type: organism-based; conditions: in vivo, 672 h
Mus musculus [4] = assay: Toxicity in Swiss albino mouse assessed as changes in total protein level at 10 mg/kg, po dosed once orally for 28 days (reference value: 3.45 +/- 0.45 […]); assay type: organism-based; conditions: in vivo, 672 h
Mus musculus [5] = assay: Toxicity in Swiss albino mouse assessed as changes in creatinine level at 100 mg/kg, po dosed once orally for 28 days (reference value: 0.04 +/- 0.37 mg/dL); assay type: organism-based; conditions: in vivo, 672 h
Cardiac atrium [6] = assay: Cardiotonic activity in reserpine-pretreated and spontaneously beating rat atria assessed as inotropic activity by measuring contractile force at 1 uM (reference value: 100%); assay type: functional
Method in brief: (§1)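 Male Wistar rats (250–350 g) given reserpine 5 mg/kg ip 24 h before euthanasia under thiopental 80 mg/kg ip. Whole atria mounted in Krebs–Henseleit (95% O2/5% CO2, 35–37 °C, pH 7.35–7.45) at ~0.5 g resting tension, equilibrated 40–50 min. Used only if unresponsive to tyramine 1.5 μM. Compound added cumulatively (1–100 μM). Isometric force and rate recorded, six atria per compound.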

Mus musculus [7] = assay: Toxicity in Swiss albino mouse assessed as changes in SGPT level at 0.1 mg/kg, po dosed once orally for 28 days (reference value: 41.46 +/- 17.25 U/L); assay type: organism-based; conditions: in vivo, 672 h
Mus musculus [8] = assay: Toxicity in Swiss albino mouse assessed as changes in creatinine level at 0.1 mg/kg, po dosed once orally for 28 days (reference value: 0.04 +/- 0.37 mg/dL); assay type: organism-based; conditions: in vivo, 672 h
Mus musculus [9] = assay: Toxicity in Swiss albino mouse assessed as changes in SGPT level at 10 mg/kg, po dosed once orally for 28 days (reference value: 41.46 +/- 17.25 U/L); assay type: organism-based; conditions: in vivo, 672 h
Mus musculus [10] = assay: Toxicity in Swiss albino mouse assessed as changes in cholesterol level at 0.1 mg/kg, po dosed once orally for 28 days (reference value: 138.43 +/- 1.52 mg/dL); assay type: organism-based; conditions: in vivo, 672 h
Cardiac atrium [11] = assay: Cardiotonic activity in reserpine-pretreated and spontaneously beating rat atria assessed as inotropic activity by measuring contractile force at 10 uM (reference value: 100%); assay type: functional; method in brief: as §1
Cardiac atrium [12] = assay: Cardiotonic activity in reserpine-pretreated and spontaneously beating rat atria assessed as inotropic activity by measuring contractile force at 100 uM (reference value: 100%); assay type: functional; method in brief: as §1
Mus musculus [13] = assay: Toxicity in Swiss albino mouse assessed as changes in haemoglobin level at 1 mg/kg, po dosed once orally for 28 days (reference value: 13.87 +/- 0.46 g/dL); assay type: organism-based; conditions: in vivo, 672 h
Mus musculus [14] = assay: Toxicity in Swiss albino mouse assessed as changes in body weight at 0.1 mg/kg, po dosed once orally for 28 days (reference value: 31.2 +/- 1.6g); assay type: organism-based; conditions: in vivo, 672 h
Mus musculus [15] = assay: Toxicity in Swiss albino mouse assessed as changes in SGPT level at 100 mg/kg, po dosed once orally for 28 days (reference value: 41.46 +/- 17.25 U/L); assay type: organism-based; conditions: in vivo, 672 h
Mus musculus [16] = assay: Toxicity in Swiss albino mouse assessed as changes in triglycerides level at 1 mg/kg, po dosed once orally for 28 days (reference value: 263.69 +/- 3.38 mg/dL); assay type: organism-based; conditions: in vivo, 672 h
Mus musculus [17] = assay: Toxicity in Swiss albino mouse assessed as changes in creatinine level at 1 mg/kg, po dosed once orally for 28 days (reference value: 0.04 +/- 0.37 mg/dL); assay type: organism-based; conditions: in vivo, 672 h
Mus musculus [18] = assay: Toxicity in Swiss albino mouse assessed as changes in SGPT level at 1 mg/kg, po dosed once orally for 28 days (reference value: 41.46 +/- 17.25 U/L); assay type: organism-based; conditions: in vivo, 672 h
Mus musculus [19] = assay: Toxicity in Swiss albino mouse assessed as changes in haemoglobin level at 0.1 mg/kg, po dosed once orally for 28 days (reference value: 13.87 +/- 0.46 g/dL); assay type: organism-based; conditions: in vivo, 672 h
Mus musculus [20] = assay: Toxicity in Swiss albino mouse assessed as changes in body weight at 1 mg/kg, po dosed once orally for 28 days (reference value: 31.2 +/- 1.6g); assay type: organism-based; conditions: in vivo, 672 h
Mus musculus [21] = assay: Toxicity in Swiss albino mouse assessed as changes in triglycerides level at 0.1 mg/kg, po dosed once orally for 28 days (reference value: 263.69 +/- 3.38 mg/dL); assay type: organism-based; conditions: in vivo, 672 h
Mus musculus [22] = assay: Toxicity in Swiss albino mouse assessed as changes in total protein level at 100 mg/kg, po dosed once orally for 28 days (reference value: 3.45 +/- 0.45 […]); assay type: organism-based; conditions: in vivo, 672 h
Mus musculus [23] = assay: Toxicity in Swiss albino mouse assessed as changes in cholesterol level at 10 mg/kg, po dosed once orally for 28 days (reference value: 138.43 +/- 1.52 mg/dL); assay type: organism-based; conditions: in vivo, 672 h
Mus musculus [24] = assay: Toxicity in Swiss albino mouse assessed as changes in cholesterol level at 100 mg/kg, po dosed once orally for 28 days (reference value: 138.43 +/- 1.52 mg/dL); assay type: organism-based; conditions: in vivo, 672 h
Mus musculus [25] = assay: Toxicity in Swiss albino mouse up to 1000 mg/kg, po dosed as single acute dose; assay type: organism-based; conditions: in vivo
Mus musculus [26] = assay: Toxicity in Swiss albino mouse assessed as changes in body weight at 100 mg/kg, po dosed once orally for 28 days (reference value: 31.2 +/- 1.6g); assay type: organism-based; conditions: in vivo, 672 h

## Fc1ccc(-c2csc(-n3cc(-c4nnn[nH]4)cn3)n2)cc1
Mus musculus [1]
  Activity: 0.04 mg/dL
Mus musculus [2]
  Activity: 2.59 g/dL
Mus musculus [3]
  Activity: 251.86 mg/dL
Mus musculus [4]
  Activity: 4.12 g/dL
Mus musculus [5]
  Activity: 0.05 mg/dL
Cardiac atrium [6]
  Activity: 110%
Mus musculus [7]
  Activity: 40.12 U/L
Mus musculus [8]
  Activity: 0.04 mg/dL
Mus musculus [9]
  Activity: 41.8 U/L
Mus musculus [10]
  Activity: 125.66 mg/dL
Cardiac atrium [11]
  Activity: 129%
Cardiac atrium [12]
  Activity: 163%
Mus musculus [13]
  Activity: 15.34 g/dL
Mus musculus [14]
  Activity: 29.28 g
Mus musculus [15]
  Activity: 42.1 U/L
Mus musculus [16]
  Activity: 247.26 mg/dL
Mus musculus [17]
  Activity: 0.04 mg/dL
Mus musculus [18]
  Activity: 41.34 U/L
Mus musculus [19]
  Activity: 14.5 g/dL
Mus musculus [20]
  Activity: 28.04 g
Mus musculus [21]
  Activity: 254.1 mg/dL
Mus musculus [22]
  Activity: 4.54 g/dL
Mus musculus [23]
  Activity: 135.4 mg/dL
Mus musculus [24]
  Activity: 134.3 mg/dL
Mus musculus [25]
  Activity: Non-toxic
Mus musculus [26]
  Activity: 33 g
